The text below walks through data of article PMC10979060 (Heliyon, 2024).

Test [1] has as its system ACE. Put plainly: ACE-inhibitory kinetics. In kind it is biochemical. Summed up: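 Reciprocal velocity was plotted against reciprocal HHL concentration (Lineweaver–Burk). Vmax came from the Y-axis intercept and Km from the X-axis intercept. The inhibition mode was assigned from the plot pattern. Runs were in triplicate.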
Test [2] deals with ACE. To be noted: cited from earlier work.

pIC50: −log10 of the molar value. Like-named read-outs stand apart in the source and are kept apart here. No end group written: not given here.

As a reminder, the pIC50 is the negative decadic logarithm of the IC50, by convention in mol/L.

Consider KKCHFWPFPW [KKCHFWPFPW], for which, in the test on ACE [1] (Lineweaver–Burk, HHL 0.5, 1, 2 mM, peptide 0, 17.63, 35.26, 70.52, 105.78, 141.04, 176.3 μM, triplicate), the inhibition mode result was “competitive inhibition”. The Km values entry in the test on ACE [1] (Lineweaver–Burk, HHL 0.5, 1, 2 mM, peptide added vs control, triplicate) is “higher than that of the control”. Moreover, the “inhibitor class (substrate-type, prodrug-type or true inhibitor)” value in the test on ACE [1] (according to the Lineweaver–Burk plot) is given as “true inhibitor”.
For the substance MEGAQEAQGD, the pIC50 in the test on ACE [2] (peptide from sea cucumber, ref [38]) is 5.35.
Tyr-Arg-Pro-Tyr: the pIC50 in the test on ACE [2] (peptide from bonito, ref [37]) was 3.49.
Consider Val-Lys-Pro, for which the pIC50 with ACE [2] (peptide from freshwater clam, ref [39]) was 5.43.
